Data: paper PMC6605687 (The Journal of General Physiology, 2019)
Changes are numbered by the printed parent chain.

Legend:
Type in all cases: cell-based
rP2X2 Ile185Val = biological target: T1, rP2X2 Ile185Val (Rattus norvegicus, UniProt P49653, I185V); assay: Two-electrode voltage clamp, oocytes expressing rP2X2 Ile185Val
T1 sequence (P49653 1-472 I185V): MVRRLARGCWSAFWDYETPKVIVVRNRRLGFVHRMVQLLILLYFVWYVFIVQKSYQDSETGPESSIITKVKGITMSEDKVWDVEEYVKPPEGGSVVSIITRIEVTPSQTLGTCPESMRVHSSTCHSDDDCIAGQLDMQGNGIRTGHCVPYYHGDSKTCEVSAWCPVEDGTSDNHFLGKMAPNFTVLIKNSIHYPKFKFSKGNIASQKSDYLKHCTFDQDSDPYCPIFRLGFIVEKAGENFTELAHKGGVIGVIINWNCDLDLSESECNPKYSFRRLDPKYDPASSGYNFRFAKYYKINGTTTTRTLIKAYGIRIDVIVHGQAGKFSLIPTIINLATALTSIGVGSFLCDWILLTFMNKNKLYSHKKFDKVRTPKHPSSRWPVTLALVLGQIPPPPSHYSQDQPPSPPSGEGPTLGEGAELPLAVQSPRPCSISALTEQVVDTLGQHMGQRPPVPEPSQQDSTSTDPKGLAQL
Procedure, shortened: (§1)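 Mutations were made by site-directed mutagenesis. Xenopus oocytes were injected with rP2X2 mRNA and incubated in L-15 at 18°C. Two-electrode voltage clamp was done 1–2 days later at −40 mV under ND96 perfusion (pH 7.4). ATP concentration-response currents were normalised and fitted to a one-component Hill equation for EC50 and Hill coefficient. Results are mean ± SEM, tested by one-way ANOVA with Dunnett's test against WT.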

rP2X2 Lys188Gln = biological target: T2, rP2X2 Lys188Gln (Rattus norvegicus, UniProt P49653, K188Q); assay: Two-electrode voltage clamp, oocytes expressing rP2X2 Lys188Gln
T2 sequence (P49653 1-472 K188Q): T1 sequence (P49653 1-472 I185V) with V185I, K188Q
Procedure, shortened: as §1

rP2X2 Arg290Lys = biological target: T3, rP2X2 Arg290Lys (Rattus norvegicus, UniProt P49653, R290K); assay: Two-electrode voltage clamp, oocytes expressing rP2X2 Arg290Lys
T3 sequence (P49653 1-472 R290K): T1 sequence (P49653 1-472 I185V) with V185I, R290K
Procedure, shortened: as §1

rP2X2 Thr184Val = biological target: T4, rP2X2 Thr184Val (Rattus norvegicus, UniProt P49653, T184V); assay: Two-electrode voltage clamp, oocytes expressing rP2X2 Thr184Val
T4 sequence (P49653 1-472 T184V): T1 sequence (P49653 1-472 I185V) with T184V, V185I
Procedure, shortened: as §1

rP2X2 Lys71Gln = biological target: T5, rP2X2 Lys71Gln (Rattus norvegicus, UniProt P49653, K71Q); assay: Two-electrode voltage clamp, oocytes expressing rP2X2 Lys71Gln
T5 sequence (P49653 1-472 K71Q): T1 sequence (P49653 1-472 I185V) with K71Q, V185I
Procedure, shortened: as §1

Nc1ncnc2c1ncn2[C@@H]1O[C@H](COP(=O)(O)OP(=O)(O)OP(=O)(O)O)[C@@H](O)[C@H]1O [ATP, Adenosine 5′-triphosphate]
EC50 (rP2X2 Ile185Val): 0.023 ± 0.003 mM
EC50 (rP2X2 Lys188Gln): 8.7 mM
EC50 (rP2X2 Arg290Lys): 0.46 ± 0.06 mM
EC50 (rP2X2 Thr184Val): 3.2 mM
Fold increase in EC50 (reduction in sensitivity), Thr184Val versus WT (rP2X2 Thr184Val; Thr184Val compared with WT): 100 fold
EC50 (rP2X2 Lys71Gln): 6.3 mM
